# Experimental data gathered from unrelated publications.
# Lines come from different studies, so protocols differ.
# Target: Serine/threonine-protein kinase TNNI3K (TNNI3K, Homo sapiens, UniProt Q59H18)
# Sequence (Q59H18 1-835, as in one of the studies): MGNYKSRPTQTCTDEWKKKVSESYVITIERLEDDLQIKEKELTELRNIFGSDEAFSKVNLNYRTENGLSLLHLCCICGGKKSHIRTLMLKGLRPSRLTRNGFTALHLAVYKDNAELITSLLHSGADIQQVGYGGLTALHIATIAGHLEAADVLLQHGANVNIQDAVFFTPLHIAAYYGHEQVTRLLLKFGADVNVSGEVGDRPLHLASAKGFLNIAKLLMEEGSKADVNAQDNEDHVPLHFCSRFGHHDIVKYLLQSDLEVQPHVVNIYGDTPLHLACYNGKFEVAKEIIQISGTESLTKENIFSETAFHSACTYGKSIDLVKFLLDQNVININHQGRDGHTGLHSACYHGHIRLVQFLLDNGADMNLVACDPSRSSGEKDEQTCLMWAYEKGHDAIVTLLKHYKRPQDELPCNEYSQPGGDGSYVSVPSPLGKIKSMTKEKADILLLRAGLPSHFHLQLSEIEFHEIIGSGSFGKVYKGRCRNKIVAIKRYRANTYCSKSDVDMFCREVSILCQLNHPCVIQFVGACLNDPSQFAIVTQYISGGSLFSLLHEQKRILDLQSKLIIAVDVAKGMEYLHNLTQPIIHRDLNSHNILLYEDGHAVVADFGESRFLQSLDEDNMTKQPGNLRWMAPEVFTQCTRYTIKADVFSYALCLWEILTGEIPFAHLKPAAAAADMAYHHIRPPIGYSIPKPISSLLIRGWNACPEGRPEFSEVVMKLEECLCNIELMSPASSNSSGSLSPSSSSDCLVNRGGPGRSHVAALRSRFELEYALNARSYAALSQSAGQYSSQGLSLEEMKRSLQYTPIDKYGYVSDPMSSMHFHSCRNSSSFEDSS
SMILES,test,conditions,remaining binding
O=C(NCCCN1CCOCC1)c1ccc(Nc2nccc(-c3cc4ccccc4s3)n2)cc1,"binding, competition with immobilised ligand",1 µM,70%
Nc1ncc2c(n1)-c1c([nH]c3ccc(C#CC4CC4)cc13)CCCC2,"binding, competition with immobilised ligand",1 µM,94%
CN(C)c1ncc(F)c(-c2cnn3ncccc23)n1,binding,1 µM,100%
Cn1nc(C(F)(F)F)cc1-c1cnc(N2CCc3cc(S(=O)(=O)Nc4c(F)cc(Cl)cc4F)cc(N4CCCC4=O)c32)nc1,"cell-free assay, competition with immobilised ligand",1 µM,65%
O=C(c1ccc(Nc2ncc(Cl)c(-c3ccc(Cl)s3)n2)cc1)N1CCC(N2CCCC2)CC1,"binding, competition with immobilised ligand",1 µM,50%
N[C@@H]1CCN(c2nccc(-c3cnn4ncccc34)n2)C1,binding,1 µM,94%
O=C(NCCCC1CCCCC1)c1ccc(CNC(=O)c2cnn(-c3ccccc3)c2C(F)(F)F)cc1,"cell-free assay, competition with immobilised ligand",0.1 µM,79%
O=C(c1ccc(Nc2ncc(Cl)c(-c3cc4ccccc4s3)n2)cc1)N1CCC(N2CCCC2)CC1,"binding, competition with immobilised ligand",1 µM,50%
COc1ccnn2ncc(-c3ccnc(N(C)C)n3)c12,binding,1 µM,93%
c1cncc(-c2cccc(Nc3nccc(NC4CCCCC4)n3)c2)c1,"binding, competition with immobilised ligand",10 µM,95%
C[C@H]1CCN(c2nccc(-c3cnn4ncccc34)n2)C1,binding,1 µM,100%
Cc1c[nH]c2nccc(Oc3c(F)cc(Nc4cc(Cl)nc(N)n4)cc3F)c12,"cell-free assay, competition with immobilised ligand",0.1 µM,98%
O=C(NCC1CCOCC1)c1n[nH]cc1NC(=O)c1c(F)cccc1F,"binding, competition with immobilised ligand",1 µM,100%
Cc1cnn2ncc(-c3ccnc(N(C)C)n3)c2c1,binding,1 µM,100%
CCN1CCN(Cc2ccc(C(=O)Nc3ccc(C)c(Oc4ccc5c(c4)CC(=O)N5)c3)cc2C(F)(F)F)CC1,"binding, competition with immobilised ligand",1 µM,88%
COc1ncc2cc3ccccc3nc2c1C#N,"cell-free assay, competition with immobilised ligand",5 µM,100%
Nc1cnc(N2CCc3cc(S(=O)(=O)Nc4c(F)cc(Cl)cc4F)cc(N4CCCC4=O)c32)nc1,"binding, competition with immobilised ligand",1 µM,49%
C[C@@H](c1ccc(-n2cnc3c(N)ncnc32)cc1)N1CCc2nn(C)c(Cc3ccccc3)c2C1=O,"binding, competition with immobilised ligand",0.1 µM,88%
COc1ccc2c(O[C@@H]3C[C@H]4C(=O)N[C@]5(C(=O)O)CC5/C=C\CCCCC[C@H](NC(=O)OC5CCCC5)C(=O)N4C3)cc(-c3csc(NC(=O)C(C)C)n3)nc2c1C (stereo partly shown),"cell-free assay, competition with immobilised ligand",1 µM,100%
COc1cnc(Nc2cccc(S(N)(=O)=O)c2)nc1N1CCN(c2ccccc2)C(=O)C1,"binding, competition with immobilised ligand",1 µM,86%
CS(=O)(=O)c1cc(C2(NC(=O)c3cncc4c3cnn4-c3ccc(F)cc3)CC2)ccn1,"cell-free assay, competition with immobilised ligand",1 µM,64%
CC1CCCN1c1nccc(-c2cnn3ncccc23)n1 (stereo not shown),binding,1 µM,99%
